Test results from PubChem BioAssay AID651830 (Vanderbilt Specialized Chemistry Center, 2012).
The source made the active and inactive calls.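 How the source made its calls: active means inhibition above 50% in the panel binding assay; inactive means inhibition of 50% or less.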

Test: radioligand displacement at receptors, transporters, channels – biochemical, Eurofins PanLabs, radioligand binding, selectivity assay for mGlu3 NAM project, profiling panel (AID 651830)
Details: at 10 µM, stronger effect = higher value
Summary of the method: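 Also added – target-selective radioligand · Measured by – radioligand displacement measurement in binding assay · Control set – reference standards included in every assay run · Read-out – % inhibition of radioligand binding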

In the case of `COc1ccc(C#Cc2ccc(C(=O)N3CCC[C@@H](O)C3)c(F)c2)cc1`, the inhibition is reported as 74% (active), the inhibition (measured here: 5-HT1A binding) is reported as 71% and the inhibition (measured here: 5-HT2B binding) is reported as -12%. For the same compound, the inhibition (measured here: N-type calcium channel binding) was 22%, the inhibition (measured here: P2X binding) was 31% and the inhibition (measured here: adenosine A3 binding) was 45%. For the same compound, the inhibition (measured here: alpha1D adrenergic binding) was 20%, the inhibition (measured here: dopamine D3 binding) was 24% and the inhibition (measured here: hERG binding) was 28%. For the same compound, the inhibition (measured here: kainate receptor binding) was 19%, the inhibition (measured here: norepinephrine transporter binding) was 25% and the inhibition (measured here: serotonin transporter binding) was -1%. The inhibition (measured here: sigma1 binding) was 33%.
